From ChEMBL document CHEMBL4396879, “Conjugation of Short Peptides to Dibenzodiazepinone-Type Muscarinic Acetylcholine Receptor Ligands Determines M2R Selectivity” (J Med Chem, 2019) come the findings set out here.

The Ki is a measure of affinity in units of concentration, obtained from inhibition or displacement. Read a low Ki as higher affinity.

Data set [1] concerns the target T1, Muscarinic acetylcholine receptor M2 (Homo sapiens, UniProt P08172).
T1 sequence (P08172 whole entry): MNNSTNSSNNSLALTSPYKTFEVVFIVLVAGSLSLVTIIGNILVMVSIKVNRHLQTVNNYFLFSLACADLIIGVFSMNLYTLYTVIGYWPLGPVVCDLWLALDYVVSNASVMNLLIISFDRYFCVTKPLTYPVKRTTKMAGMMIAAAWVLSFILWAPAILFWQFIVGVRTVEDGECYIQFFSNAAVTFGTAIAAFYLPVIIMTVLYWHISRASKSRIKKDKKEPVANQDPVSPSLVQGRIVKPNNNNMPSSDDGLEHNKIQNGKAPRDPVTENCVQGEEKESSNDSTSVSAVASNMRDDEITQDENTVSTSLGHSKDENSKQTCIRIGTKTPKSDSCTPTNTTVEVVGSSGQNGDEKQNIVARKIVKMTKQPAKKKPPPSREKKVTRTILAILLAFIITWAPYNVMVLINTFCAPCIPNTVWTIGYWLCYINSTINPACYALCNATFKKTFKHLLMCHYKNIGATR
The data set can be described thus: Displacement of [3H]-NMS from human muscarinic M2 receptor expressed in CHO-K9 cells after 3 hrs by microbeta2 scintillation counting method. It counts as cell-based. In a few lines: (§1)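 [3H]NMS competition binding on intact CHO-hMxR cells in L15 medium with 1% BSA, 3 h at 22 ± 1 °C with gentle shaking. [3H]NMS was 0.2 nM (M1, M2, M3), 0.1 nM (M4) or 0.3 nM (M5). […] Cells were lysed in urea/acetic acid/Triton and counted by liquid scintillation. Ki from Cheng-Prusoff. Triplicates, ≥3 experiments.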

For data set [2], the target named is Muscarinic acetylcholine receptors; M1 & M2 (Homo sapiens) (UniProt P11229+P08172). The data set can be described thus: Selectivity ratio of Ki for human muscarinic M1 receptor expressed in CHO-K9 cells to Ki for human muscarinic M2 receptor expressed in CHO-K9 cells. It counts as cell-based. In a few lines:
(§2)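 Ratio of mean Ki values. Each Ki came from an individual [3H]NMS competition experiment at the given CHO-hMxR subtype, converting IC50 to Ki by Cheng-Prusoff before averaging.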

In data set [3] the target is Muscarinic acetylcholine receptor M3 (Homo sapiens, UniProt P20309). The data set can be described thus: Displacement of [3H]-NMS from human muscarinic M3 receptor expressed in CHO-K9 cells after 3 hrs by microbeta2 scintillation counting method. Type of data set: cell-based. In a few lines:
as §1

In data set [4] the target is T2, Muscarinic acetylcholine receptor M5 (Homo sapiens, UniProt P08912).
T2 sequence (P08912 whole entry): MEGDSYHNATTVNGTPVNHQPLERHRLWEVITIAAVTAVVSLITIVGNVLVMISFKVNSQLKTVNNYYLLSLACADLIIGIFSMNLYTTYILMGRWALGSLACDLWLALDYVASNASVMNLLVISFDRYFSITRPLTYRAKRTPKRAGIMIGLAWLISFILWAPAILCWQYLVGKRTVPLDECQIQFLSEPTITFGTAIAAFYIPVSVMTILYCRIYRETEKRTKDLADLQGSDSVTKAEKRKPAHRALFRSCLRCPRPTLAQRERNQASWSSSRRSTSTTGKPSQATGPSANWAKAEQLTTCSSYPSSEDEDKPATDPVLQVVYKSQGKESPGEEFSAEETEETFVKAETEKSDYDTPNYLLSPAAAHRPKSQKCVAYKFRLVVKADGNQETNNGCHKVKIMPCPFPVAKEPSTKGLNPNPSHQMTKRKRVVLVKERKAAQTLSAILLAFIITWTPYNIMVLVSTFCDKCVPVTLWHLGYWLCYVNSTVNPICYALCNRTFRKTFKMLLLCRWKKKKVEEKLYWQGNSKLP
The data set can be described thus: Displacement of [3H]-NMS from human muscarinic M5 receptor expressed in CHO-K9 cells after 3 hrs by microbeta2 scintillation counting method. It counts as cell-based. In a few lines: as §1
(In general: Displacement assays read how much labelled ligand stays bound in the presence of the test substance.)

The target of data set [5] is Muscarinic acetylcholine receptor M2 and M5 (Homo sapiens) (UniProt P08172+P08912). The data set can be described thus: Selectivity ratio of Ki for human muscarinic M5 receptor expressed in CHO-K9 cells to Ki for human muscarinic M2 receptor expressed in CHO-K9 cells. Type of data set: cell-based. In a few lines:
as §2

For data set [6], the target named is T3, Muscarinic acetylcholine receptor M1 (Homo sapiens, UniProt P11229).
T3 sequence (P11229 whole entry): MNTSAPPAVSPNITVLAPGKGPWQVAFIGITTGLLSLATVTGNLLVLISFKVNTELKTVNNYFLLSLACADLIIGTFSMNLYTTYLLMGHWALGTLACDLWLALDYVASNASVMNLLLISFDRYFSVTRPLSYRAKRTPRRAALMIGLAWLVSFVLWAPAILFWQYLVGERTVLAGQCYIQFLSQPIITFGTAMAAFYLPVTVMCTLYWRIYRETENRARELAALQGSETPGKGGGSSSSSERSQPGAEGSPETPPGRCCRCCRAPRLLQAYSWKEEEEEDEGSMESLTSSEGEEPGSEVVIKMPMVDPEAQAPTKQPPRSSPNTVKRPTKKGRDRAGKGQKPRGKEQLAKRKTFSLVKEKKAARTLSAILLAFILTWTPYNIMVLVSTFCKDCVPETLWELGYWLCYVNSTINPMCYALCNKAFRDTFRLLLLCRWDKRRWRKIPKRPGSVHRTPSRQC
The data set can be described thus: Displacement of [3H]-NMS from human muscarinic M1 receptor expressed in CHO-K9 cells after 3 hrs by microbeta2 scintillation counting method. Type of data set: cell-based. The essentials:
as §1

The nature of data set [7]: Stability of the compound in human plasma used as 1:2 ratio of plasma to pH 7.4 PBS assessed as intact compound at 100 uM incubated for 48 hr by LC-MS analysis. It counts as ADME, cell-free. Conditions: plasma diluted with PBS (1:2), read-out: Stability. In a few lines: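 Compound added at 100 μM (from 5 mM stock in acetonitrile/0.04% TFA 3:7) to heparinized human plasma/PBS pH 7.4 (1:2 v/v) with 10 μM 1-methyl-D-tryptophan as internal standard. Incubated shaking at 37 °C in triplicate. Aliquots were EtOH/acetonitrile-precipitated and analysed by RP-HPLC at 220 nm, with recovery correction against four-point calibrations.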

Muscarinic acetylcholine receptor M3, sequence (P20309 whole entry): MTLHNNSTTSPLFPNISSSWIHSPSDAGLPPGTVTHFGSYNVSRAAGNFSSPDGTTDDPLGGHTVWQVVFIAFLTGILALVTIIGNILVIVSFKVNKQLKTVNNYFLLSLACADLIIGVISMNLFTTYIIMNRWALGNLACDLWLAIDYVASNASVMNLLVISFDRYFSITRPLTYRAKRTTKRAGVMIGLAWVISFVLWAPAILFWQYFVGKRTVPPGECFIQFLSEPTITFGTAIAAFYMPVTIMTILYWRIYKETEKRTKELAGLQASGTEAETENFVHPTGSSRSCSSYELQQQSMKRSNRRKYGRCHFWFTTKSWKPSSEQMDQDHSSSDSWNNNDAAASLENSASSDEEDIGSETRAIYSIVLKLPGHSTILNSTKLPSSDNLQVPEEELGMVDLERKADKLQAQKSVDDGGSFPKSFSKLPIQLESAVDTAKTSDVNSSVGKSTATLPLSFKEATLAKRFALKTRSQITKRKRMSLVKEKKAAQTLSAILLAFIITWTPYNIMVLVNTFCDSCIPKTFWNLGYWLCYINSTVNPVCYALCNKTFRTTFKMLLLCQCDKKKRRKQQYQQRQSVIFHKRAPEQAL

As to `CC(=O)N[C@@H](CCCCN)C(=O)N[C@@H](C)C(=O)N[C@@H](CCCNC(=N)N)C(=O)NCCN1CCN(CCCCC2CCN(CC(=O)N3c4ccccc4NC(=O)c4ccccc43)CC2)CC1`, the inhibitory constant (Ki) was 0.0631 nM in data set [1], 110 nM in data set [3], 295 nM in data set [4] and 2.29 nM in data set [6]. Moreover, the figures for the Ratio Ki in data set [2] and in data set [5] were 45 and 4900, respectively. The remaining at 48 h, 100 µM in data set [7] was over 99%.

For the compound `CC(=O)N[C@@H](CCCCN)C(=O)N[C@@H](CCCNC(=N)N)C(=O)NCCCCC1CCN(CC(=O)N2c3ccccc3NC(=O)c3ccccc32)CC1`, the Ki in data set [1] was 1.07 nM; in data set [3], 6760 nM; in data set [4], 427 nM; in data set [6], 41.7 nM. The Ratio Ki in data set [2] came out at 49; in data set [5] it was 400. Also, the remaining at 48 h, 100 µM in data set [7] is over 99%.
